Reference: ChEMBL document CHEMBL3352173, “Optimization of pyrrolamide topoisomerase II inhibitors toward identification of an antibacterial clinical candidate (AZD5099)” (J Med Chem, 2014)
In brackets after ≈: the same amount, converted by molar mass.

Assays:
Streptococcus pyogenes = test: Antimicrobial activity against Streptococcus pyogenes by broth microdilution/CLSI method; type: functional
Escherichia coli [1] = test: Antimicrobial activity against Escherichia coli tolC- by broth microdilution/CLSI method; type: functional; conditions: Escherichia coli; read-out: MIC
Staphylococcus aureus [2] = test: Antimicrobial activity against methicillin-sensitive Staphylococcus aureus by broth microdilution/CLSI method; type: functional; conditions: Staphylococcus aureus; read-out: MIC
[3] = Percentage unbound in human plasma; type: ADME, cell-free
Streptococcus pneumoniae = test: Antibacterial activity against Streptococcus pneumoniae by broth microdilution/CLSI method; type: functional; conditions: Streptococcus pneumoniae; read-out: MIC
Moraxella catarrhalis = test: Antimicrobial activity against Moraxella catarrhalis by broth microdilution/CLSI method; type: functional; conditions: Moraxella catarrhalis; read-out: MIC
[4] = Ratio of MIC for methicillin, quinolone-resistant Staphylococcus aureus to fraction unbound in human plasma; type: ADME
Haemophilus influenzae = test: Antimicrobial activity against Haemophilus influenzae by broth microdilution/CLSI method; type: functional; conditions: Haemophilus influenzae; read-out: MIC
DNA gyrase subunit B = DNA gyrase subunit B (Staphylococcus aureus, UniProt P0A0K8); test: Inhibition of ATPase activity of Staphylococcus aureus GyrB
In short: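 IC50 was determined against S. aureus GyrB in the routine screening assay. The enzyme concentration limits resolution below 10 nM.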

Escherichia coli [5] = test: Antimicrobial activity against wild-type Escherichia coli Eco523 by broth microdilution/CLSI method; type: functional; conditions: Escherichia coli, Eco523; read-out: MIC
[6] = Solubility of the compound; type: physicochemical
Staphylococcus aureus [7] = test: Antimicrobial activity against methicillin, quinolone-resistant Staphylococcus aureus by broth microdilution/CLSI method; type: functional; conditions: Staphylococcus aureus; read-out: MIC
[8] = Octanol-phosphate buffer distribution coefficient, log D of the compound at pH 7.4 by shake flask method; type: physicochemical

Sequence of DNA gyrase subunit B (P0A0K8 whole entry): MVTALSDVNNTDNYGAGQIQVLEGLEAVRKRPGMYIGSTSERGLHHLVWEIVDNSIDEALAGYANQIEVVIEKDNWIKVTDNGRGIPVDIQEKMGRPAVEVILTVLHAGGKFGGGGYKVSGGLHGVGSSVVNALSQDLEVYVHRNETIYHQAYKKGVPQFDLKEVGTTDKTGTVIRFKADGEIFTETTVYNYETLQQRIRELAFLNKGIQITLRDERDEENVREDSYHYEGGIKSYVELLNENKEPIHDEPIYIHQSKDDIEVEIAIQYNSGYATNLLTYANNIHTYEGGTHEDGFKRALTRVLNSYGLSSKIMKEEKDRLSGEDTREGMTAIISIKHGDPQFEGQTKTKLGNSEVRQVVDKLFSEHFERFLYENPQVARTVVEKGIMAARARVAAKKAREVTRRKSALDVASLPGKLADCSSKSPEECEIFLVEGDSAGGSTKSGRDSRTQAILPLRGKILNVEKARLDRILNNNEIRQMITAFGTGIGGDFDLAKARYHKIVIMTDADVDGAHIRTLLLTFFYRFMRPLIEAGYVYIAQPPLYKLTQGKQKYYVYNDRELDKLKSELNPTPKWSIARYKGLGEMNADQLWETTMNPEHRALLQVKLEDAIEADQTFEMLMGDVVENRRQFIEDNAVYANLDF

Structure (SMILES): CO[C@H]1CN(c2nc(C(=O)NCCN3CCCC3=O)c(C(=O)O)s2)CC[C@H]1NC(=O)c1[nH]c(C)c(Cl)c1Cl
- MIC (Streptococcus pyogenes): < 0.06 µg/mL
- MIC (Escherichia coli [1]): 0.71 µg/mL (≈ 1.21 µM)
- MIC (Staphylococcus aureus [2]): 0.35 µg/mL (≈ 0.596 µM)
- fraction unbound [3]: 0.076
- MIC (Streptococcus pneumoniae): < 0.06 µg/mL
- MIC (Moraxella catarrhalis): < 0.063 µg/mL
- Ratio [4]: 18
- MIC (Haemophilus influenzae): 0.5 µg/mL (≈ 0.851 µM)
- IC50 (DNA gyrase subunit B): < 10 nM
- MIC (Escherichia coli [5]): 64 µg/mL (≈ 109 µM)
- solubility [6]: 870 µM (≈ 511 µg/mL)
- MIC (Staphylococcus aureus [7]): 1.4 µg/mL (≈ 2.38 µM)

Structure (SMILES): CO[C@H]1CN(c2nc(C(=O)N3CCOCC3)c(C(=O)O)s2)CC[C@H]1NC(=O)c1[nH]c(C)c(Cl)c1Cl (racemic)
- MIC (Escherichia coli [1]): 4 µg/mL (≈ 7.32 µM)
- MIC (Staphylococcus aureus [2]): 8 µg/mL (≈ 14.6 µM)
- fraction unbound [3]: 0.14
- MIC (Streptococcus pneumoniae): 2 µg/mL (≈ 3.66 µM)
- MIC (Moraxella catarrhalis): 2 µg/mL (≈ 3.66 µM)
- Ratio [4]: > 57
- MIC (Haemophilus influenzae): 8 µg/mL (≈ 14.6 µM)
- IC50 (DNA gyrase subunit B): < 10 nM
- MIC (Escherichia coli [5]): > 8 µg/mL
- logD [8]: -0.99
- solubility [6]: 200 µM (≈ 109 µg/mL)
- MIC (Staphylococcus aureus [7]): > 8 µg/mL

Structure (SMILES): CO[C@H]1CN(c2nc(C(N)=O)c(C(=O)O)s2)CC[C@H]1NC(=O)c1[nH]c(C)c(Cl)c1Cl
- MIC (Streptococcus pyogenes): 0.039 µg/mL (≈ 0.0819 µM)
- MIC (Escherichia coli [1]): 0.32 µg/mL (≈ 0.672 µM)
- MIC (Staphylococcus aureus [2]): 0.5 µg/mL (≈ 1.05 µM)
- fraction unbound [3]: 0.043
- MIC (Streptococcus pneumoniae): 0.039 µg/mL (≈ 0.0819 µM)
- MIC (Moraxella catarrhalis): 0.02 µg/mL (≈ 0.042 µM)
- Ratio [4]: 12
- MIC (Haemophilus influenzae): 0.16 µg/mL (≈ 0.336 µM)
- IC50 (DNA gyrase subunit B): < 10 nM
- MIC (Escherichia coli [5]): > 8 µg/mL
- logD [8]: 0.85
- solubility [6]: 280 µM (≈ 133 µg/mL)
- MIC (Staphylococcus aureus [7]): 0.5 µg/mL (≈ 1.05 µM)

Structure (SMILES): CO[C@H]1CN(c2nc(-c3nccn3C)c(C(=O)O)s2)CC[C@H]1NC(=O)c1[nH]c(C)c(Cl)c1Cl
- MIC (Streptococcus pyogenes): < 0.06 µg/mL
- MIC (Escherichia coli [1]): < 0.06 µg/mL
- MIC (Staphylococcus aureus [2]): < 0.06 µg/mL
- fraction unbound [3]: 0.011
- MIC (Streptococcus pneumoniae): < 0.06 µg/mL
- MIC (Moraxella catarrhalis): < 0.06 µg/mL
- Ratio [4]: 5.2
- MIC (Haemophilus influenzae): 0.25 µg/mL (≈ 0.487 µM)
- IC50 (DNA gyrase subunit B): < 10 nM
- MIC (Escherichia coli [5]): 8 µg/mL (≈ 15.6 µM)
- logD [8]: > 3
- solubility [6]: 12 µM (≈ 6.16 µg/mL)

Structure (SMILES): CO[C@H]1CN(c2nc(C(=O)NCCN3CCOCC3)c(C(=O)O)s2)CC[C@H]1NC(=O)c1[nH]c(C)c(Cl)c1Cl
- MIC (Streptococcus pyogenes): 0.031 µg/mL (≈ 0.0526 µM)
- MIC (Escherichia coli [1]): 0.25 µg/mL (≈ 0.424 µM)
- MIC (Staphylococcus aureus [2]): 0.25 µg/mL (≈ 0.424 µM)
- fraction unbound [3]: 0.054
- MIC (Streptococcus pneumoniae): 0.031 µg/mL (≈ 0.0526 µM)
- MIC (Moraxella catarrhalis): 0.031 µg/mL (≈ 0.0526 µM)
- Ratio [4]: 9.2
- MIC (Haemophilus influenzae): 0.25 µg/mL (≈ 0.424 µM)
- IC50 (DNA gyrase subunit B): < 10 nM
- MIC (Escherichia coli [5]): > 8 µg/mL
- logD [8]: 1
- solubility [6]: > 1000 µM
- MIC (Staphylococcus aureus [7]): 0.5 µg/mL (≈ 0.848 µM)

Structure (SMILES): CO[C@H]1CN(c2nc(C(=O)O)c(C)s2)CC[C@H]1NC(=O)c1[nH]c(C)c(Cl)c1Cl
- MIC (Streptococcus pyogenes): 0.063 µg/mL (≈ 0.141 µM)
- MIC (Escherichia coli [1]): 0.25 µg/mL (≈ 0.559 µM)
- MIC (Staphylococcus aureus [2]): 0.13 µg/mL (≈ 0.291 µM)
- fraction unbound [3]: 0.007
- MIC (Streptococcus pneumoniae): 0.031 µg/mL (≈ 0.0693 µM)
- MIC (Moraxella catarrhalis): 0.063 µg/mL (≈ 0.141 µM)
- Ratio [4]: 19
- MIC (Haemophilus influenzae): 0.25 µg/mL (≈ 0.559 µM)
- IC50 (DNA gyrase subunit B): < 10 nM
- MIC (Escherichia coli [5]): > 8 µg/mL
- logD [8]: 1.2
- solubility [6]: > 1000 µM
- MIC (Staphylococcus aureus [7]): 0.13 µg/mL (≈ 0.291 µM)

Structure (SMILES): CNC(=O)c1sc(N2CC[C@@H](NC(=O)c3[nH]c(C)c(Cl)c3Cl)[C@@H](OC)C2)nc1C(=O)O
- MIC (Escherichia coli [1]): 2 µg/mL (≈ 4.08 µM)
- fraction unbound [3]: < 0.01
- MIC (Streptococcus pneumoniae): > 32 µg/mL
- Ratio [4]: > 200
- IC50 (DNA gyrase subunit B): < 10 nM
- MIC (Escherichia coli [5]): > 64 µg/mL
- solubility [6]: > 1000 µM
- MIC (Staphylococcus aureus [7]): 2 µg/mL (≈ 4.08 µM)

Structure (SMILES): CO[C@H]1CN(c2nc(CO)c(C(=O)O)s2)CC[C@H]1NC(=O)c1[nH]c(C)c(Cl)c1Cl (racemic)
- MIC (Escherichia coli [1]): 1 µg/mL (≈ 2.16 µM)
- MIC (Staphylococcus aureus [2]): > 8 µg/mL
- fraction unbound [3]: 0.029
- MIC (Streptococcus pneumoniae): 2 µg/mL (≈ 4.32 µM)
- MIC (Moraxella catarrhalis): 1 µg/mL (≈ 2.16 µM)
- Ratio [4]: 17
- MIC (Haemophilus influenzae): 8 µg/mL (≈ 17.3 µM)
- IC50 (DNA gyrase subunit B): < 10 nM
- MIC (Escherichia coli [5]): > 8 µg/mL
- logD [8]: -0.27

Structure (SMILES): CO[C@H]1CN(c2nc(-c3ccccn3)c(C(=O)O)s2)CC[C@H]1NC(=O)c1[nH]c(C)c(Cl)c1Cl
- MIC (Streptococcus pyogenes): < 0.06 µg/mL
- MIC (Escherichia coli [1]): 0.13 µg/mL (≈ 0.255 µM)
- MIC (Staphylococcus aureus [2]): < 0.06 µg/mL
- fraction unbound [3]: 0.003
- MIC (Streptococcus pneumoniae): < 0.06 µg/mL
- MIC (Moraxella catarrhalis): < 0.06 µg/mL
- Ratio [4]: < 21
- MIC (Haemophilus influenzae): 0.5 µg/mL (≈ 0.98 µM)
- IC50 (DNA gyrase subunit B): < 9.8 nM
- MIC (Escherichia coli [5]): 8 µg/mL (≈ 15.7 µM)
- logD [8]: > 2.5
- solubility [6]: < 1 µM

Structure (SMILES): CO[C@H]1CN(c2nc(C(=O)N(C)C)c(C(=O)O)s2)CC[C@H]1NC(=O)c1[nH]c(C)c(Cl)c1Cl (racemic)
- MIC (Escherichia coli [1]): 2 µg/mL (≈ 3.97 µM)
- MIC (Staphylococcus aureus [2]): 8 µg/mL (≈ 15.9 µM)
- fraction unbound [3]: 0.13
- MIC (Streptococcus pneumoniae): 4 µg/mL (≈ 7.93 µM)
- MIC (Moraxella catarrhalis): 2 µg/mL (≈ 3.97 µM)
- Ratio [4]: > 62
- MIC (Haemophilus influenzae): 8 µg/mL (≈ 15.9 µM)
- IC50 (DNA gyrase subunit B): < 10 nM
- MIC (Escherichia coli [5]): > 8 µg/mL
- logD [8]: -1
- solubility [6]: > 1000 µM
- MIC (Staphylococcus aureus [7]): > 8 µg/mL

Structure (SMILES): CO[C@H]1CN(c2nc(-c3cncnc3)c(C(=O)O)s2)CC[C@H]1NC(=O)c1[nH]c(C)c(Cl)c1Cl
- MIC (Streptococcus pyogenes): 0.4 µg/mL (≈ 0.782 µM)
- MIC (Escherichia coli [1]): 0.8 µg/mL (≈ 1.56 µM)
- MIC (Staphylococcus aureus [2]): 3.2 µg/mL (≈ 6.26 µM)
- fraction unbound [3]: 0.011
- MIC (Streptococcus pneumoniae): < 0.1 µg/mL
- MIC (Moraxella catarrhalis): 0.4 µg/mL (≈ 0.782 µM)
- Ratio [4]: 290
- MIC (Haemophilus influenzae): 1.6 µg/mL (≈ 3.13 µM)
- IC50 (DNA gyrase subunit B): < 10 nM
- MIC (Escherichia coli [5]): > 100 µg/mL
- logD [8]: 0.35
- solubility [6]: 260 µM (≈ 133 µg/mL)
- MIC (Staphylococcus aureus [7]): 3.2 µg/mL (≈ 6.26 µM)
